Experimental data published in publication PMC6525002 (Cancer Management and Research, 2019).
Entries after “also recorded” stand apart in the source; their conditions may differ.

Experiments:
[1] = tested on: patients with advanced NSCLC and EGFR gene mutations; assay: Phase Ib safety and toxicity; assay type: in vivo, human
Outline: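 3+3 dose escalation (modified Fibonacci) of oral test compound, 100–650 mg flat doses twice daily for 28 days. Safety population was all patients dosed at least once. AEs were graded by NCI CTCAE v4.0. Haematology, liver and renal labs were taken predose on Days 1, 8, 15, 22 and 29, plus ECG, echocardiography and chest X-ray. MTD was defined by >1 DLT per dose level.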

patients = assay: Ongoing study exploring higher simotinib doses; assay type: in vivo, human; conditions: 800 mg, 3 patients
EGFR = conditions: read-out: half maximal inhibitory concentration on EGFR; in vitro; cited from earlier work

## simotinib
[1]; 100 mg twice daily, N=2
  Aminotransferase elevation: 0 n (%)
  Bilirubin elevation: 0 n (%)
  Diarrhea: 0 n (%)
  Erythrocyte reduction: 0 n (%)
  Fatigue: 2 (100) n (%)
  Neutropenia: 0 n (%)
  Pruritus: 2 (100) n (%)
  Rash: 1 (50.0) n (%)
[1]; 200 mg twice daily, N=3
  Aminotransferase elevation: 0 n (%)
  Bilirubin elevation: 2 (66.7) n (%)
  Diarrhea: 3 (100) n (%)
  Erythrocyte reduction: 1 (33.3) n (%)
  Fatigue: 1 (33.3) n (%)
  Neutropenia: 3 (100) n (%)
  Pruritus: 2 (66.7) n (%)
  Rash: 2 (66.7) n (%)
[1]; 300 mg twice daily, N=3
  Aminotransferase elevation: 1 (33.3) n (%)
  Bilirubin elevation: 2 (66.7) n (%)
  Diarrhea: 3 (100) n (%)
  Erythrocyte reduction: 0 n (%)
  Fatigue: 2 (66.7) n (%)
  Neutropenia: 1 (33.3) n (%)
  Pruritus: 1 (33.3) n (%)
  Rash: 0 n (%)
[1]; 400 mg dose
  death during the treatment phase: 1 patient
[1]; 400 mg dose group
  patients with at least 1 study drug-related AE: 86.7%
[1]; 400 mg twice daily, N=15
  Aminotransferase elevation: 2 (13.3) n (%)
  Bilirubin elevation: 1 (6.7) n (%)
  Diarrhea: 7 (46.7) n (%)
  Erythrocyte reduction: 4 (26.7) n (%)
  Fatigue: 2 (13.3) n (%)
  Neutropenia: 3 (20.0) n (%)
  Pruritus: 4 (26.7) n (%)
  Rash: 2 (13.3) n (%)
[1]; 500 mg dose group
  patients with at least 1 study drug-related AE: 91.7%
[1]; 500 mg group
  AEs of grade ≥3: 3 patients
[1]; 500 mg twice daily, N=12
  Aminotransferase elevation: 2 (16.7) n (%)
  Bilirubin elevation: 2 (16.7) n (%)
  Diarrhea: 7 (58.3) n (%)
  Erythrocyte reduction: 2 (16.7) n (%)
  Fatigue: 3 (25.0) n (%)
  Neutropenia: 2 (16.7) n (%)
  Pruritus: 1 (8.3) n (%)
  Rash: 9 (75.0) n (%)
[1]; 650 mg twice daily, N=6
  Aminotransferase elevation: 3 (50.0) n (%)
  Bilirubin elevation: 0 n (%)
  Diarrhea: 3 (50.0) n (%)
  Erythrocyte reduction: 2 (33.3) n (%)
  Fatigue: 0 n (%)
  Neutropenia: 2 (33.3) n (%)
  Pruritus: 0 n (%)
  Rash: 3 (50) n (%)
[1]; 100, 200, 300, and 650 mg dose groups
  patients with at least 1 study drug-related AE: all patients
[1]; 100 to 650 mg twice daily
  tolerability: well tolerated
[1]; 100 to 650 mg twice daily, 28 days
  dose-limiting toxicity (DLT): no dose-limiting toxicities; also recorded: No DLT was observed
[1]; Total N=41
  Aminotransferase elevation: 8 (19.5) n (%)
  Bilirubin elevation: 7 (17.1) n (%)
  Diarrhea: 23 (56.1) n (%)
  Erythrocyte reduction: 9 (22.0) n (%)
  Fatigue: 10 (24.4) n (%)
  Neutropenia: 11 (26.8) n (%)
  Pruritus: 10 (24.4) n (%)
  Rash: 17 (41.5) n (%)
[1]; all doses, 7 of 41 patients
  AEs of grade ≥3, patients: 17.1%
[1]; all doses, 38 of 41 patients
  patients with at least one study drug-related AE: 92.7%
[1]; all doses, 39 of 41 patients
  patients with at least one AE: 95.1%
[1]; all doses, 41 patients
  anemia, frequency: 22.0%
  diarrhea, frequency: 56.1%
  fatigue, frequency: 24.4%
  increased level of aminotransferase, frequency: 19.5%
  increased level of bilirubin, frequency: 17.1%
  neutropenia, frequency: 26.8%
  pruritus, frequency: 24.4%
  rash, frequency: 41.5%
[1]; doses of up to 650 mg twice daily
  maximum tolerated dose (MTD): not found; also recorded: not reached
[1]; one patient, 500 mg
  patients who discontinued the study: 2.4%
patients
  bradycardia: 1 patient
  decreased blood pressure of <90/60 mmHg: occurred in all patients
  dose reduction due to cardiovascular events: 1 patient
EGFR
  IC50: 19.9 nM
